Data as given in ChEMBL document CHEMBL1781993, “Synthesis and biological evaluation of novel 7-acyl homocamptothecins as Topoisomerase I inhibitors” (Eur J Med Chem, 2011).
Calls of active or inactive are those of the source. The calls are words filed in the database; no cut-off is given here.

Legend:
HCT-116 = experiment: Cytotoxicity against human HCT116 cells after 3 days by MTT assay; format: functional, cell-based; conditions: HCT-116, 72 h
In short: (§1)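 After 3 days, MTT (5 mg/mL solution) was added and plates incubated a further 4 h. Formazan was dissolved in DMSO and absorbance read at 570 nm. Survival expressed as percentage of untreated control wells.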

MDA-MB-435 = experiment: Cytotoxicity against human MDA-MB-435 cells after 3 days by MTT assay; format: functional, cell-based; conditions: MDA-MB-435, 72 h; in short: as §1
A549 = experiment: Cytotoxicity against human A549 cells after 3 days by MTT assay; format: functional, cell-based; conditions: A549, 72 h; in short: as §1
[1] = biological target: T1, Topoisomerase I (Bos taurus) (UniProt Q2HPH0); experiment: Inhibition of calf thymus topoisomerase 1-mediated relaxation of supercoiled pBR322 at 10 uM after 15 mins using ethidium bromide staining by UV transilluminator analysis
T1 sequence (whole entry): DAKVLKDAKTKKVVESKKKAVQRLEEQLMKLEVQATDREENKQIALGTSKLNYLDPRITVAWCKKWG
In short: (§2)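 Topo I with DNA was reacted with compound at 37 °C for 15 min. Reactions were stopped with SDS (0.5% final), then 6× loading buffer (0.1 mM EDTA, 7% glycerol, 0.01% xylene cyanol FF, 0.01% bromophenol blue) was added. Products were separated by gel. Compound concentrations were 1, 10 and 50 µM, and a topo I plus DNA sample without drug served as reference.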

[2] = biological target: T1, Topoisomerase I (Bos taurus); experiment: Inhibition of calf thymus topoisomerase 1-mediated relaxation of supercoiled pBR322 assessed as increase in cleavable complex level after 15 mins using ethidium bromide staining by UV transilluminator analysis; in short: as §2
[3] = biological target: T1, Topoisomerase I (Bos taurus); experiment: Inhibition of calf thymus topoisomerase 1-mediated relaxation of supercoiled pBR322 assessed as formation of nicked DNA at 1 to 50 uM after 15 mins using ethidium bromide staining by UV transilluminator; in short: as §2

SMILES | IC50 (HCT-116) [µM] | IC50 (MDA-MB-435) [µM] | IC50 (A549) [µM] | topoisomerase I inhibition (qualitative call) [1] | inhibition [2] | inhibition [1] | inhibition [3]
CCC1(O)CC(=O)OCc2c1cc1n(c2=O)Cc2c-1nc1ccc(OC)cc1c2C(=O)c1cc(C)cc(C)c1 (racemic) | 26.3 | > 100 | 48 | – | – | – | –
CCCC(=O)c1c2c(nc3ccc(OC)cc13)-c1cc3c(c(=O)n1C2)COC(=O)CC3(O)CC (racemic) | 0.268 | 0.198 | 14.1 | – | – | – | –
CCC1(O)CC(=O)OCc2c1cc1n(c2=O)Cc2c-1nc1ccc(OC)cc1c2C(=O)c1ccc2ccccc2c1 (racemic) | 22.8 | > 100 | > 100 | – | – | – | –
CCC1(O)CC(=O)OCc2c1cc1n(c2=O)Cc2c-1nc1ccc(OC)cc1c2C(=O)C1CC1 (racemic) | 0.00593 | 0.0482 | 2.48 | – | – | – | –
CCC1(O)CC(=O)OCc2c1cc1n(c2=O)Cc2c-1nc1ccc(OC)cc1c2C(=O)c1ccc(C)cc1 (racemic) | 8.17 | 7.17 | 3.39 | – | – | – | –
CCC1(O)CC(=O)OCc2c1cc1n(c2=O)Cc2c-1nc1ccc(OC)cc1c2C(=O)C1CCCCC1 (racemic) | 0.446 | < 0.001 | 0.669 | – | – | – | –
CCCCCCC(=O)c1c2c(nc3ccc(OC)cc13)-c1cc3c(c(=O)n1C2)COC(=O)CC3(O)CC (racemic) | 0.317 | 0.133 | 0.478 | Active | – | – | –
CCC1(O)CC(=O)OCc2c1cc1n(c2=O)Cc2c-1nc1ccc(OC)cc1c2C(=O)c1ccc(C(F)(F)F)cc1 (racemic) | 1.91 | 1.48 | 0.625 | Active | – | – | –
CC[C@@]1(O)C(=O)OCc2c1cc1n(c2=O)Cc2cc3ccccc3nc2-1 | – | – | – | – | Dose-dependent effect | Active | –
CCC1(O)CC(=O)OCc2c1cc1n(c2=O)Cc2c-1nc1ccc(OC)cc1c2C1CCCC1 (racemic) | 0.0714 | 0.0415 | 0.73 | Active | – | – | –
CCCCC(=O)c1c2c(nc3ccc(OC)cc13)-c1cc3c(c(=O)n1C2)COC(=O)CC3(O)CC (racemic) | 0.277 | 0.198 | 7.03 | – | – | – | –
CC[C@@]1(O)C(=O)OCc2c1cc1n(c2=O)Cc2cc3c(CN(C)C)c(O)ccc3nc2-1 [TOPOTECAN] | 1.1 | 0.448 | 3.16 | – | – | – | –
CCC1(O)CC(=O)OCc2c1cc1n(c2=O)Cc2c-1nc1ccc(OC)cc1c2C(=O)C(C)C (racemic) | 0.404 | 0.0216 | 2.27 | – | – | – | –
CCC1(O)CC(=O)OCc2c1cc1n(c2=O)Cc2c-1nc1ccc(OC)cc1c2C1CCCCC1 (racemic) | 0.118 | 0.0761 | 0.657 | – | – | – | –
CCC1(O)CC(=O)OCc2c1cc1n(c2=O)Cc2c-1nc1ccc(OC)cc1c2C(=O)c1ccc(F)cc1 (racemic) | 13.1 | 15.9 | 7.79 | – | – | – | –
CCC1(O)CC(=O)OCc2c1cc1n(c2=O)Cc2c-1nc1ccc(OC)cc1c2C(=O)c1ccccc1 (racemic) | 2.94 | 2.21 | 1.77 | – | – | – | –
CCC1(O)CC(=O)OCc2c1cc1n(c2=O)Cc2c-1nc1ccc(OC)cc1c2C(=O)c1ccc(Cl)cc1 (racemic) | 3.02 | 2.09 | 0.665 | – | – | – | –
CCC1(O)CC(=O)OCc2c1cc1n(c2=O)Cc2c-1nc1ccc(OC)cc1c2C(=O)C1CCCC1 (racemic) | 0.00217 | < 0.001 | 0.43 | Active | Dose-dependent effect | – | Active
CCC(=O)c1c2c(nc3ccc(OC)cc13)-c1cc3c(c(=O)n1C2)COC(=O)CC3(O)CC (racemic) | 0.056 | 0.0633 | 8.96 | – | – | – | –
CCC1(O)CC(=O)OCc2c1cc1n(c2=O)Cc2c-1nc1ccc(OC)cc1c2C(=O)c1cccs1 (racemic) | 2.19 | 1.61 | 0.607 | Active | – | – | –
CCC1(O)CC(=O)OCc2c1cc1n(c2=O)Cc2c-1nc1ccc(OC)cc1c2C(=O)c1ccco1 (racemic) | 0.294 | 0.00218 | < 0.001 | Active | Dose-dependent effect | – | Active
CCC1(O)CC(=O)OCc2c1cc1n(c2=O)Cc2c-1nc1ccc(OC)cc1c2C(=O)c1ccc(OC)cc1 (racemic) | 2.07 | 16.3 | 9.25 | – | – | – | –
